In ChEMBL document CHEMBL1149300, “Novel retinoic acid metabolism blocking agents endowed with multiple biological activities are efficient growth inhibitors of human breast and prostate cancer cells in vitro and a human breast tumor xenograft in nude mice” (J Med Chem, 2004):
The source made the active and inactive calls. The calls are words filed in the database; no cut-off is given here.

Tests used:
MCF7 [1] = assay: Antiproliferative effect against human MCF7 cells; format: functional, cell-based
In short: (§1)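 MCF-7 (IMEM, 5% FBS) or T47D (RPMI 1640, 10% FBS) cells, 1 × 10^4 per well, adhered ~18 h, then exposed to 0.0001-10 µM drug (ethanol) for 6 days with media and drug renewed on day 4. MTT for 2 h, formazan dissolved in DMSO, A540. Triplicate wells, 2-3 experiments; IC50 by nonlinear regression.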

LNCaP = assay: Growth inhibition of human LNCaP cells after 6 days by MTT assay; format: functional, cell-based; conditions: 144 h
In short: (§2)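 LNCaP cells (1 × 10^4) on poly-L-lysine-coated wells, attached 36 h; PC-3 cells (1 × 10^4), uncoated, attached 24 h; both in RPMI 1640. Treated with a concentration range of drug for 6 days, medium changed every 3 days. MTT read-out at 540 nm; IC50 by nonlinear regression from at least two experiments.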

MCF7 [2] = assay: Reduction of tumor growth in MCF7 cells xenografted ovariectomized mouse at 0.033 mmol/kg, sc for 6 weeks relative to control; format: functional; conditions: Homo sapiens
In short: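 Female ovariectomized nude mice received estrogen pellets. MCF-7 cells (2 × 10^6 in Matrigel) were injected sc into both flanks and grown 4-5 weeks to 200-300 mm3. Groups of n = 5 were dosed sc once daily, 6 days/week for 6 weeks, vehicle 0.3% HPC, 200 µL. Tumors were measured weekly by caliper, volume = (4/3)πr1²r2, and change was compared with vehicle controls.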

MDA-MB-231 = assay: Growth inhibition of human MDA-MB-231 cells up to 10 uM after 6 days by MTT assay; format: functional, cell-based
PC-3 = assay: Growth inhibition of human PC3 cells after 6 days by MTT assay; format: functional, cell-based; conditions: PC-3, 144 h; in short: as §2
Mesocricetus auratus = organism: Mesocricetus auratus; assay: Inhibition of ATRA hydroxylase in Syrian golden hamster liver microsome assessed ATRA metabolism using [11.12-3H]-ATRA; format: microsomes
In short: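 Microsomes from male Syrian golden hamster liver, or from T47D cells pretreated with 1 µM ATRA. Incubation in 0.1 M phosphate buffer pH 7.4 with NADPH, MgCl2 and BSA, inhibitor in DMSO; 3 min preincubation at 37 °C, then [11,12-3H]-ATRA for 30 min at 37 °C under oxygen. Ethyl acetate extraction, reverse-phase HPLC with radiometric detection; percent polar metabolites; IC50 from dose-response curves.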

T47D = assay: Growth inhibition of human T47D cells after 6 days by MTT assay; format: functional, cell-based; conditions: 144 h; in short: as §1
[3] = Displacement of [11,12-3H]ARTA from RARgamma; design: species or system Homo sapiens
In short: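 Recombinant S-Tag RARα, RARβ or RARγ fusion protein extracts (10-30 µg/mL total protein) in HEPES pH 7.9 binding buffer. Incubated with 1 nM [3H]all-trans-RA and 0-500 nM test compound for 3 h at 27 °C. Nonspecific binding measured with a 200-fold excess of unlabeled RA; IC50 from dose-response curves, at least two experiments.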

MCF7 [4] = assay: Growth inhibition of human MCF7 cells after 6 days by MTT assay; format: functional, cell-based; conditions: MCF7, 144 h; in short: as §1

CC1=C(/C=C/C(C)=C/C=C/C(C)=C/C(=O)O)C(C)(C)CCC1 [TRETINOIN]
IC50 (MCF7 [1]): 584 nM | IC50 (LNCaP): 10000 nM | Activity (MCF7 [2]): inactive | Activity (MDA-MB-231): inactive | IC50 (PC-3): 2000 nM | Km (Mesocricetus auratus): 0.16 µM | IC50 (T47D): 6 nM | IC50 [3]: 10 nM | IC50 (MCF7 [4]): 580 nM
